Five molecules from ChEMBL document CHEMBL4428030, “Design and Synthesis of Structure-Simplified Derivatives of Gonytolide for the Promotion of Innate Immune Responses” (J Nat Prod, 2016) can be followed below.

Molecules are shown by their SMILES. Calls of active or inactive are those of the source. No cut-off for these calls is given here. A value given as a limit tells only on which side of the number the result lay.

Data set [1] concerns Drosophila. Nature of the data set: Stimulation of innate immune response in Drosophila third-instar larvae assessed as DAP-type peptidoglycans-mediated Dpt-LacZ activation at 1 to 10 ug/ml after 12 hrs by beta-galactosidase reporter gene assay. It is filed as functional, organism-based. The method in brief: (§1)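 Opened third-instar Dpt-lacZ larvae cultured whole in Schneider's medium with 20% FBS and 1% antibiotics/antimycotics, 25 °C, six larvae per condition as replicates. Compound added from DMSO together with 100 ng/mL E. coli peptidoglycan for 12 h. Each larva sonicated in phosphate buffer (60 mM Na2HPO4, 40 mM NaH2PO4, 10 mM KCl, 1 mM MgCl2) and spun 10000g, 4 °C, 10 min. Supernatant β-galactosidase normalized to total protein.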
On the technique in general: In a reporter assay the amount or activity of a reporter protein is the signal.

The subject of data set [2] is HUVEC. In words: Stimulation of innate immune response in HUVEC assessed as increase in TNFalpha-stimulated IL-8 production at 10 ug/ml preincubated for 3 hrs followed by TNFalpha stimulation measured after 12 hrs by ELISA. Format: functional, cell-based. The note with it: Homo sapiens. The method in brief: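 HUVECs grown in EGM-2 at 37 °C, 5% CO2. Cells preincubated ±compound for 3 h, then given 11 μL of 10 ng/mL hTNF-α (stock added to 100 μL well). Supernatants collected after a further 12 h for ELISA.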
In general terms: In an ELISA, binding on a coated surface is turned into a signal by an enzyme label.

In data set [3] the test system is Drosophila. In words: Stimulation of innate immune response in Drosophila third-instar larvae assessed as DAP-type peptidoglycans-mediated Dpt-LacZ activation at 10 ug/ml after 12 hrs by beta-galactosidase reporter gene assay. It is filed as functional, organism-based. The method in brief:
as §1

Data set [4] in a line: Cytotoxicity against Drosophila melanogaster S2 cells assessed as reduction in cell viability at 10 ug/ml by WST8 assay. Format: cell-based. The method in brief:
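S2 cells kept at 25 °C in Schneider's medium with 10% FBS and 1% antibiotics/antimycotics. Viability read by colorimetric WST-8 conversion.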
(Formazan colour is commonly taken as a measure of viable cells.)

The test system of data set [5] is Drosophila. In words: Stimulation of innate immune response in Drosophila third-instar larvae assessed as DAP-type peptidoglycans-mediated Dpt-LacZ activation at 10 ug/ml after 12 hrs by beta-galactosidase reporter gene assay relative to control. Format: functional. The method in brief:
as §1

With `COc1cc(C)c(-c2c(C)cc(OC)c3c(=O)cc(CCCCO)oc23)c2oc(CCCCO)cc(=O)c12`, in data set [1], the result was inactive.

`COc1ccc(-c2cc(=O)c3c(OC)cc(C)c(-c4c(C)cc(OC)c5c(=O)cc(-c6ccc(OC)cc6)oc45)c3o2)cc1`: the result in data set [2] and in data set [3] was Active. For the same molecule, in data set [4], the Activity entry is reported as “Non-Toxic”.

As to `COc1cc(C)c(-c2c(C)cc(OC)c3c(=O)cc(CCCCOC(C)=O)oc23)c2oc(CCCCOC(C)=O)cc(=O)c12`, the result in data set [3] was Active. In addition, the Activity entry in data set [4] is on record as “Non-Toxic”.

Turning to `COC(=O)CCCc1cc(=O)c2c(OC)cc(C)c(-c3c(C)cc(OC)c4c(=O)cc(CCCC(=O)OC)oc34)c2o1`, the result in data set [2] and in data set [3] was Active. Besides, the Activity entry in data set [4] is “Non-Toxic”.

Take `COC(=O)[C@]1([C@@H]2CCC(=O)O2)CC(=O)c2c(O)cc(C)c(-c3c(C)cc(O)c4c3O[C@@](C(=O)OC)([C@@H]3CCC(=O)O3)CC4=O)c2O1`: in data set [1], the Activity result is “Dose-dependent effect”. Further, in data set [2], the result was Active. Moreover, in data set [5], the “fold change (FC)” value is above 3.
